Data reported in ChEMBL document CHEMBL4312030, “Synthesis, biological evaluation, and docking study of indole aryl sulfonamides as aromatase inhibitors” (Eur J Med Chem, 2020).
Active and inactive are the calls of the source. The calls are words filed in the database; no cut-off is given here.

Assays:
Aromatase [1] = target: T1, Aromatase (Homo sapiens, UniProt P11511); assay: Inhibition of recombinant human aromatase at 1 uM preincubated for 10 mins followed by substrate and beta-NADP+ addition and measured for 60 mins by fluorimetric assay relative to letrozole; settings: 1 h
T1 sequence (P11511 whole entry): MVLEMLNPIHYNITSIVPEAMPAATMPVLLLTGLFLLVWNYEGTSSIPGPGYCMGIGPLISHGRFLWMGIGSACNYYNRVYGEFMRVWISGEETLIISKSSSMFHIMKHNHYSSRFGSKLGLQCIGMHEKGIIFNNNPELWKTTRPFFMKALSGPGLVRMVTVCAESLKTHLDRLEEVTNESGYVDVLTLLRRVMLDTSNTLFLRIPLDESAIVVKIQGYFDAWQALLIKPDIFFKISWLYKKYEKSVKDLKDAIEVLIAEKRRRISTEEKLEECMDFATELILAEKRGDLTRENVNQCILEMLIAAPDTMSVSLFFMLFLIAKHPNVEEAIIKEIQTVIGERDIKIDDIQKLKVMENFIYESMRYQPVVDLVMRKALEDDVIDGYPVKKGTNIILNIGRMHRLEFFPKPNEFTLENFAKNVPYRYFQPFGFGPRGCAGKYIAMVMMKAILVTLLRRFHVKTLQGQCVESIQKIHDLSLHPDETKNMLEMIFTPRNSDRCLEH
In short: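 Fluorimetric kit assay with recombinant human aromatase plus NADPH generating system; compounds at 1 µM final (from 5X in ACN; solvent 0.5% ACN), preincubated 10 min at 37°C.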

MCF7 [2] = assay: Cytotoxicity against human MCF7 cells assessed as cell metabolic activity after 24 hrs by MTT assay relative to control; format: functional
In short: (§1)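 MCF7 cells in DMEM high glucose with 10% FBS, 1% pen/strep, seeded 1x10⁴/well, adhered 24 h, then treated 0-250 µM for 24, 48 or 72 h. MTT (1 mg/ml, 1:10 in fresh medium) 4 h at 37°C, 5% CO₂; formazan dissolved in DMSO, OD 540 nm. Expressed as % of DMSO-treated cells (final DMSO <0.2%); three experiments in triplicate (n=9).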

Aromatase [3] = target: T1, Aromatase; assay: Inhibition of recombinant human aromatase preincubated for 10 mins followed by substrate and beta-NADP+ addition and measured for 60 mins by fluorimetric assay
In short: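 Recombinant human aromatase with NADPH generating system, preincubated 10 min at 37°C with inhibitor at 0.01-100 µM final (5X stocks 0.05-500 µM in ACN). Fluorogenic substrate/β-NADP+ added; fluorescence Ex/Em 488/527 nm kinetic 60 min. IC50 from fitted multi-point dose-response curves; mean of triplicate ± RSD.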

MCF7 [4] = assay: Cytotoxicity against human MCF7 cells assessed as active metabolizing cells at 250 uM after 48 hrs by MTT assay relative to control; format: functional; in short: as §1
MCF7 [5] = assay: Cytotoxicity against human MCF7 cells assessed as active metabolizing cells at 100 uM after 48 hrs by MTT assay relative to control; format: functional; in short: as §1
MCF7 [6] = assay: Cytotoxicity against human MCF7 cells assessed as cell metabolic activity at 250 uM after 24 hrs by MTT assay relative to control; format: functional; in short: as §1
MCF7 [7] = assay: Cytotoxicity against human MCF7 cells assessed as LDH release up to 250 uM after 24 hrs by CytoTox 96 Non-Radioactive assay relative to control; format: functional
In short: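 MCF7 cells (DMEM high glucose, 10% FBS, 1% pen/strep) seeded 1x10⁴/well, adhered 24 h, then exposed to 0-250 µM for 24 h. Supernatants centrifuged 450xg 4 min; LDH measured by 30-min coupled INT-to-formazan reaction, absorbance 490 and 690 nm. %LDH released = [(A490–B690)/(C–B)]×100, C = positive control cell lysate.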

MCF7 [8] = assay: Cytotoxicity against human MCF7 cells assessed as reduction in cell viability after 72 hrs by MTT assay; format: functional, cell-based; in short: as §1
MCF7 [9] = assay: Cytotoxicity against human MCF7 cells assessed as cell metabolic activity at 10 uM after 48 hrs by MTT assay relative to control; format: functional; in short: as §1
MCF7 [10] = assay: Cytotoxicity against human MCF7 cells assessed as reduction in cell viability at 100 uM after 24 to 72 hrs by MTT assay; format: functional, cell-based; in short: as §1

| inhibition at 1 µM (Aromatase [1]) [%] | IC50 (Aromatase [3]) [nM] | Structure (SMILES) | Activity (MCF7 [2]) [%] | Activity (MCF7 [7]) | Activity (MCF7 [9]) | other results |
| --- | --- | --- | --- | --- | --- | --- |
| 15.3 | – | O=S(=O)(Cc1ccccc1)Nc1ccc2cc[nH]c2c1 | – | – | – | – |
| 83.2 | 490 | Cc1ccc(S(=O)(=O)Nc2ccc3cc[nH]c3c2)cc1 | 45 | 35 - 40% | 40 - 45% | Activity (MCF7 [4]): 22.08%; Activity (MCF7 [5]): 20.78%; Activity (MCF7 [6]): 36.63%; inhibition (MCF7 [8]): Dose-dependent effect |
| 129 | 160 | O=S(=O)(Cc1ccccc1)Nc1ccc2[nH]ccc2c1 | 45 | 35 - 40% | 40 - 45% | Activity (MCF7 [4]): 20.08%; Activity (MCF7 [5]): 19.53%; Activity (MCF7 [6]): 38.62%; inhibition (MCF7 [8]): Dose-dependent effect |
| 19.7 | – | N#Cc1ccc(S(=O)(=O)NCCc2c[nH]c3ccccc23)c(Cl)c1 | – | – | – | – |
| 110 | 200 | O=S(=O)(NCCc1c[nH]c2ccccc12)c1ccccc1 | 45 | 35 - 40% | 40 - 45% | inhibition (MCF7 [10]): Active |
| 33.4 | – | Cc1ccc(S(=O)(=O)NCc2ccc3[nH]ccc3c2)cc1 | – | – | – | – |
| 75.2 | 750 | O=S(=O)(Cc1ccccc1)NCCc1c[nH]c2ccccc12 | 45 | 35 - 40% | 40 - 45% | inhibition (MCF7 [10]): Active |
| 43.5 | – | Cc1ccc(S(=O)(=O)NCCc2c[nH]c3ccccc23)cc1 | – | – | – | – |
| 18.6 | – | O=[N+]([O-])c1cccc(S(=O)(=O)Nc2ccc3cc[nH]c3c2)c1 | – | – | – | – |
| 12.8 | – | Cc1ccc(S(=O)(=O)Nc2ccc3[nH]ccc3c2)cc1[N+](=O)[O-] | – | – | – | – |
| 16.4 | – | O=S(=O)(Cc1ccccc1)NCc1ccc2[nH]ccc2c1 | – | – | – | – |
| 30.6 | – | Cc1ccc(S(=O)(=O)NCCc2c[nH]c3ccccc23)cc1[N+](=O)[O-] | – | – | – | – |
| 20.7 | – | O=S(=O)(NCc1ccc2[nH]ccc2c1)c1ccccc1 | – | – | – | – |
